Results reported in ChEMBL document CHEMBL1142547, “Synthesis and antiviral activity of novel pyrazole derivatives containing oxime esters group” (Bioorg Med Chem, 2008).
Active and inactive are the calls of the source. The rule behind the calls is not given here.

Each compound was assayed on Tobacco mosaic virus (assay: Antiviral activity against TMV assessed as viral disease curative effect at 500 mg/L).
Type: functional
Outline: (§1)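 TMV purified by Gooding's method. Protective, inactivating and curative effects tested on tobacco in vivo by Li's method at 500 mg/L. Ningnanmycin served as the reference control. Each experiment used three replicates and was run three times. Data were analysed by one-way ANOVA with LSD mean separation.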
For `CCCC(=O)O/N=C/C1C(C)=NN(c2ccccc2)C1Sc1ccc(F)cc1` (stereo not given), the Activity was 34%. With `CC1=NN(c2ccc(C)cc2)C(Sc2ccc(F)cc2)C1/C=N/OC(=O)c1ccccc1` (stereo not given) the Activity was 50%. With `CC1=NN(c2ccc(Cl)cc2)C(Sc2ccc(F)cc2)C1/C=N/OC(=O)c1ccccc1` (stereo not given) the Activity was 47.7%. `C/C=C/C=C/C(=O)O/N=C/C1C(C)=NN(c2ccc(Cl)cc2)C1Sc1ccc(F)cc1` (stereo not given) gave an Activity of 60%. Work on `CC1=NN(c2cccc(Cl)c2)C(Sc2ccc(F)cc2)C1/C=N/OC(=O)c1ccccc1` (stereo not given) yielded an Activity of 30.2%. `COc1ccc(SC2C(/C=N/OC(=O)c3ccccc3)C(C)=NN2c2ccc(Cl)cc2)cc1` (stereo not given) showed an Activity of 35%. `CCCCCC(=O)O/N=C/C1C(C)=NN(c2ccccc2)C1Sc1ccc(F)cc1` (stereo not given) showed an Activity of 40.2%. Work on `CC(=O)O/N=C/C1C(C)=NN(c2ccccc2)C1Sc1ccc(F)cc1` (stereo not given) yielded an Activity of 40.4%. `CNCC(=O)N[C@@H](CO)C(=O)N[C@H]1[C@H](O)[C@@H](O)[C@H](n2ccc(N)nc2=O)O[C@@H]1C(N)=O` [NINGNANMYCIN] showed an Activity of 56%. Work on `C/C=C/C=C/C(=O)O/N=C/C1C(C)=NN(c2ccc(Cl)cc2)C1Sc1ccc(C)cc1` (stereo not given) yielded an Activity of 38.9%. In the case of `CC1=NN(c2ccccc2)C(Sc2ccc(F)cc2)C1/C=N/OC(=O)c1ccccc1` (stereo not given), the Activity is reported as 34.9%. `CCCCCC(=O)O/N=C/C1C(C)=NN(c2ccc(Cl)cc2)C1Sc1ccc(F)cc1` (stereo not given) was tested, and the Activity was 62%. Work on `CCCCCC(=O)O/N=C/C1C(C)=NN(c2ccc(C)cc2)C1Sc1ccc(F)cc1` (stereo not given) yielded an Activity of 30%. Compound `C/C=C/C=C/C(=O)O/N=C/C1C(C)=NN(c2ccc(C)cc2)C1Sc1ccc(F)cc1` (stereo not given) has an Activity of 46.4%.

The compounds below were run on Tobacco mosaic virus (assay: Antiviral activity against TMV assessed as protection effect against viral infection at 500 mg/L).
Type: functional, organism-based
Outline: as §1
For `CCCC(=O)O/N=C/C1C(C)=NN(c2ccccc2)C1Sc1ccc(F)cc1` (stereo not given), the Activity was 25.9%. `CC1=NN(c2ccc(C)cc2)C(Sc2ccc(F)cc2)C1/C=N/OC(=O)c1ccccc1` (stereo not given) gave an Activity of 48.4%. In the case of `CC1=NN(c2ccc(Cl)cc2)C(Sc2ccc(F)cc2)C1/C=N/OC(=O)c1ccccc1` (stereo not given), the Activity is reported as 35%. With `C/C=C/C=C/C(=O)O/N=C/C1C(C)=NN(c2ccc(Cl)cc2)C1Sc1ccc(F)cc1` (stereo not given) the Activity was 28.3%. In the case of `CC1=NN(c2cccc(Cl)c2)C(Sc2ccc(F)cc2)C1/C=N/OC(=O)c1ccccc1` (stereo not given), the Activity is reported as 41%. `COc1ccc(SC2C(/C=N/OC(=O)c3ccccc3)C(C)=NN2c2ccc(Cl)cc2)cc1` (stereo not given) showed an Activity of 27.6%. `CCCCCC(=O)O/N=C/C1C(C)=NN(c2ccccc2)C1Sc1ccc(F)cc1` (stereo not given) was tested, and the Activity was 28.9%. `CC(=O)O/N=C/C1C(C)=NN(c2ccccc2)C1Sc1ccc(F)cc1` (stereo not given) gave an Activity of 36.7%. `C/C=C/C=C/C(=O)O/N=C/C1C(C)=NN(c2ccc(Cl)cc2)C1Sc1ccc(C)cc1` (stereo not given) gave an Activity of 50%. Work on `CC1=NN(c2ccccc2)C(Sc2ccc(F)cc2)C1/C=N/OC(=O)c1ccccc1` (stereo not given) yielded an Activity of 28.8%. `CCCCCC(=O)O/N=C/C1C(C)=NN(c2ccc(Cl)cc2)C1Sc1ccc(F)cc1` (stereo not given) showed an Activity of 31%. Work on `CCCCCC(=O)O/N=C/C1C(C)=NN(c2ccc(C)cc2)C1Sc1ccc(F)cc1` (stereo not given) yielded an Activity of 40.9%. In the case of `C/C=C/C=C/C(=O)O/N=C/C1C(C)=NN(c2ccc(C)cc2)C1Sc1ccc(F)cc1` (stereo not given), the Activity is reported as 26%.

What follows are compounds tested on Nicotiana tabacum (assay: Increase in peroxidase enzyme level in TMV-infected tobacco at 500 ug/mL after 1 day by Polle's method).
Type: functional, organism-based
Outline: (§2)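 Nicotiana tabacum inoculated with TMV was treated at 500 μg/mL, and leaves were sampled at 1, 3, 5 and 7 days. Leaves were homogenized on ice in 5 mM 2-mercaptoethanol–boric acid buffer, pH 8.8, then centrifuged. The supernatant was assayed for PAL (He), POD (Polle) or SOD (Beauchamp). Water and TMV-only treatments were the controls. Means ± SD, n = 3, one-way ANOVA.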
In the case of `CCCCCC(=O)O/N=C/C1C(C)=NN(c2ccc(Cl)cc2)C1Sc1ccc(F)cc1` (stereo not given), the Activity is reported as “Active”.

These compounds were tested on Nicotiana tabacum (assay: Increase in peroxidase enzyme level in TMV-infected tobacco at 500 ug/mL after 7 days by Polle's method).
Type: functional
Outline: as §2
`CCCCCC(=O)O/N=C/C1C(C)=NN(c2ccc(Cl)cc2)C1Sc1ccc(F)cc1` (stereo not given) was tested, and the Activity was 40 EU/mg.

These compounds were tested on Tobacco mosaic virus (assay: Antiviral activity against TMV assessed as viral inactivation effect at 500 mg/L).
Type: functional
Outline: as §1
Work on `CCCC(=O)O/N=C/C1C(C)=NN(c2ccccc2)C1Sc1ccc(F)cc1` (stereo not given) yielded an Activity of 79.9%. Compound `CC1=NN(c2ccc(C)cc2)C(Sc2ccc(F)cc2)C1/C=N/OC(=O)c1ccccc1` (stereo not given) has an Activity of 69.2%. With `CC1=NN(c2ccc(Cl)cc2)C(Sc2ccc(F)cc2)C1/C=N/OC(=O)c1ccccc1` (stereo not given) the Activity was 63.8%. For `C/C=C/C=C/C(=O)O/N=C/C1C(C)=NN(c2ccc(Cl)cc2)C1Sc1ccc(F)cc1` (stereo not given), the Activity was 82.9%. In the case of `CC1=NN(c2cccc(Cl)c2)C(Sc2ccc(F)cc2)C1/C=N/OC(=O)c1ccccc1` (stereo not given), the Activity is reported as 55%. `COc1ccc(SC2C(/C=N/OC(=O)c3ccccc3)C(C)=NN2c2ccc(Cl)cc2)cc1` (stereo not given) showed an Activity of 56.8%. Work on `CCCCCC(=O)O/N=C/C1C(C)=NN(c2ccccc2)C1Sc1ccc(F)cc1` (stereo not given) yielded an Activity of 67.8%. Compound `CC(=O)O/N=C/C1C(C)=NN(c2ccccc2)C1Sc1ccc(F)cc1` (stereo not given) has an Activity of 81.4%. With `CNCC(=O)N[C@@H](CO)C(=O)N[C@H]1[C@H](O)[C@@H](O)[C@H](n2ccc(N)nc2=O)O[C@@H]1C(N)=O` [NINGNANMYCIN] the Activity was 97%. In the case of `C/C=C/C=C/C(=O)O/N=C/C1C(C)=NN(c2ccc(Cl)cc2)C1Sc1ccc(C)cc1` (stereo not given), the Activity is reported as 68.9%. With `CC1=NN(c2ccccc2)C(Sc2ccc(F)cc2)C1/C=N/OC(=O)c1ccccc1` (stereo not given) the Activity was 55%. With `CCCCCC(=O)O/N=C/C1C(C)=NN(c2ccc(Cl)cc2)C1Sc1ccc(F)cc1` (stereo not given) the Activity was 85.6%. In the case of `CCCCCC(=O)O/N=C/C1C(C)=NN(c2ccc(C)cc2)C1Sc1ccc(F)cc1` (stereo not given), the Activity is reported as 61.5%. Work on `C/C=C/C=C/C(=O)O/N=C/C1C(C)=NN(c2ccc(C)cc2)C1Sc1ccc(F)cc1` (stereo not given) yielded an Activity of 80.2%.

The compounds below were run on Nicotiana tabacum (assay: Increase in PR-5 gene expression in TMV-infected tobacco leaf assessed as gene expression ratio on day 5 by RT-PCR).
Type: functional
Outline: (§3)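 Real-time PCR used gene-specific primers, with β-actin as the reference, and included a 40–95 °C melt curve. Expression ratio was calculated by ΔΔCT against a calibrator over days 1–7 after TMV inoculation. Mean ± SD, n = 4, triplicate sets.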
Compound `CNCC(=O)N[C@@H](CO)C(=O)N[C@H]1[C@H](O)[C@@H](O)[C@H](n2ccc(N)nc2=O)O[C@@H]1C(N)=O` [NINGNANMYCIN] has a Ratio of 17.9. For `CCCCCC(=O)O/N=C/C1C(C)=NN(c2ccc(Cl)cc2)C1Sc1ccc(F)cc1` (stereo not given), the Activity was “inactive”.

The compounds below were run on Nicotiana tabacum (assay: […] in phenylalanine ammonia lyase level in TMV-infected tobacco at 500 ug/mL up to 7 days by He's method).
Type: functional, organism-based
Outline: as §2
In the case of `CCCCCC(=O)O/N=C/C1C(C)=NN(c2ccc(Cl)cc2)C1Sc1ccc(F)cc1` (stereo not given), the Activity is reported as “Active”.

What follows are compounds tested on Nicotiana tabacum (assay: Increase in superoxide dismutase level in TMV-infected tobacco at 500 ug/mL after 1 day by Beauchamp's method).
Type: functional, organism-based
Outline: as §2
With `CCCCCC(=O)O/N=C/C1C(C)=NN(c2ccc(Cl)cc2)C1Sc1ccc(F)cc1` (stereo not given) the Activity was “Active”.

What follows are compounds tested on Nicotiana tabacum (assay: Increase in superoxide dismutase level in TMV-infected tobacco at 500 ug/mL after 7 days by Beauchamp's method).
Type: functional
Outline: as §2
Work on `CCCCCC(=O)O/N=C/C1C(C)=NN(c2ccc(Cl)cc2)C1Sc1ccc(F)cc1` (stereo not given) yielded an Activity of 40 EU/mg.

These compounds were tested on Nicotiana tabacum (assay: Increase in PR-1a gene expression in TMV-infected tobacco leaf assessed as gene expression ratio on day 5 by RT-PCR).
Type: functional
Outline: as §3
For `CNCC(=O)N[C@@H](CO)C(=O)N[C@H]1[C@H](O)[C@@H](O)[C@H](n2ccc(N)nc2=O)O[C@@H]1C(N)=O` [NINGNANMYCIN], the Ratio was 13.8. `CCCCCC(=O)O/N=C/C1C(C)=NN(c2ccc(Cl)cc2)C1Sc1ccc(F)cc1` (stereo not given) was tested, and the Ratio was 26.6.
